The test system of series [1] is histone deacetylase (HDAC). Kind of series: Percent conversion by rat liver histone deacetylase (HDAC) was determined after 24 h. It counts as ADME. The conditions noted are these: read-out: Conversion. The essentials: (§1)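 Deacetylase from rat liver, purified by ammonium sulfate precipitation and Q-sepharose NaCl-gradient chromatography (class I and II subtypes), in phosphate buffer pH 7.9 (EDTA, NaCl, glycerol, 2-mercaptoethanol). Enzyme preincubated 15 min at 4 °C, then run at 37 °C with candidate substrate and 7-hydroxycoumarin internal standard. Stopped with HCl/sodium acetate, ethyl acetate extraction, reversed-phase HPLC with fluorescence detection. Conversion taken against no-enzyme control. Duplicates.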

For series [2], the system named is histone deacetylase (HDAC). As to the kind of experiment: Percent conversion by rat liver histone deacetylase (HDAC) was determined after 6 h. The series is classed as ADME. The conditions noted are these: read-out: Conversion. The procedure, abridged:
as §1

The subject of series [3] is histone deacetylase (HDAC). Kind of series: Percent conversion by rat liver histone deacetylase (HDAC) was determined after 3 h. The settings on record: read-out: Conversion. The series is classed as ADME. The procedure, abridged: as §1
Series [4] deals with histone deacetylase (HDAC). As to the kind of experiment: Percent conversion by rat liver histone deacetylase (HDAC) was determined after 2 h. The series is classed as ADME. The conditions noted are these: read-out: Conversion. The procedure, abridged:
as §1

Series [5] has as its system histone deacetylase (HDAC). As to the kind of experiment: Percent conversion by rat liver histone deacetylase (HDAC) was determined after 1 h. The series is classed as ADME. The settings on record: read-out: Conversion. The procedure, abridged:
as §1

The test system of series [6] is HDAC6/HDAC1 (Homo sapiens). Kind of series: Selectivity ratio for Histone deacetylase 6 versus Histone deacetylase 1.
Series [7] deals with Histone deacetylase. As to the kind of experiment: Inhibitory activity against rat liver Histone deacetylase with substrate 3b.
The target in series [8] is Histone deacetylase. As to the kind of experiment: Inhibitory activity against rat liver Histone deacetylase with substrate 5b.
Series [9] addresses Histone deacetylase. Kind of series: Inhibitory activity against rat liver Histone deacetylase with substrate 3a.
The target of series [10] is Histone deacetylase. As to the kind of experiment: Inhibitory concentration against rat liver histone deacetylase (HDAC) with substrate 5a.
In series [11] the target is Histone deacetylase. Kind of series: Inhibitory concentration against rat liver histone deacetylase (HDAC) with substrate 3a.

Square brackets hold non-standard residues; d marks the D form. Peptide text beside a SMILES is read from it. * marks the point of attachment. Asu = N[C@@H](CCCCCC(=O)O)C(=O)O; Aib = CC(C)(N)C(=O)O; NHOH = ON*

As to `CC(=O)NCCCC[C@H](NC(=O)OCC1c2ccccc2-c2ccccc21)C(=O)Nc1ccc2c(C)cc(=O)oc2c1`, in series [1], the metabolised at 24 h was 90%. The metabolised at 6 h in series [2] was 86%. In [3], the metabolised at 3 h turned out to be 78%. Besides, in [4], the metabolised at 2 h came out at 74%. For the same compound, in [5], the metabolised at 1 h turned out to be 47%.

Regarding `CC[C@@H](C)[C@@H]1NC(=O)[C@@H](Cc2ccc(OC)cc2)NC(=O)[C@H](CCCCCC(=O)NO)NC(=O)[C@H]2CCCN2C1=O`, in [6], the Selectivity was 34. The values for the IC50 at Histone deacetylase [7], at Histone deacetylase [8] and against Histone deacetylase [9] were 80.4 nM, 6.29 nM and 55.7 nM, respectively.

Regarding `CN(C)c1ccc(C(=O)NCCCCCCC(=O)NO)cc1`, the IC50 against Histone deacetylase [7] came to 148 nM; against Histone deacetylase [8], 3512 nM; on Histone deacetylase [9], 78.2 nM.

Regarding `CCCC(=O)NCCCC[C@H](NC(=O)OCc1ccccc1)C(=O)Nc1ccc2c(C)cc(=O)oc2c1`, the metabolised at 24 h in series [1] turned out to be 48%. Besides, the metabolised at 6 h in series [2] was 21%. Moreover, the metabolised at 3 h in series [3] was found to be 12%. Moreover, the metabolised at 2 h in [4] is 1%. Further, the metabolised at 1 h in series [5] was determined as 0%.

On to `CN(C)c1ccc(C(=O)NCCCCCC(=O)NO)cc1`, for which the figures for the IC50 against Histone deacetylase [10] and on Histone deacetylase [11] were 640 nM and 216 nM, respectively.

For the compound `CCC(=O)NCCCC[C@H](NC(=O)OCc1ccccc1)C(=O)Nc1ccc2c(C)cc(=O)oc2c1`, the metabolised at 24 h in [1] came to 87%. Further, the metabolised at 6 h in series [2] amounted to 74%. For the same compound, the metabolised at 3 h in [3] is 47%. Further, the metabolised at 2 h in series [4] came out at 33%. Moreover, in series [5], the metabolised at 1 h came to 20%.

Consider `CC(=O)NCCCC[C@@H](NC(=O)OCc1ccccc1)C(=O)Nc1ccc2c(C)cc(=O)oc2c1`, for which the metabolised at 24 h in series [1] was 14%. In addition, the metabolised at 6 h in series [2] amounted to 3%. The metabolised at 3 h in series [3] came out at 0%. Further, the metabolised at 2 h in series [4] stood at 9%. Also, in series [5], the metabolised at 1 h was determined as 0%.

Turning to `CC1(C)NC(=O)[C@H](CCCCCC(=O)NO)NC(=O)[C@H]2CCCN2C(=O)[C@H](Cc2ccccc2)NC1=O` (cyclo([Aib]F[dP][Asu](NHOH))), the 50% inhibitory concentration (IC50) is recorded as 226 nM against Histone deacetylase [7], 21.2 nM on Histone deacetylase [8] and 137 nM against Histone deacetylase [9].

As to `CC(=O)NCCCC[C@H](NC(=O)OC(C)(C)C)C(=O)Nc1ccc2c(C(F)(F)F)cc(=O)oc2c1`, the metabolised at 24 h in [1] stood at 96%. Further, the metabolised at 6 h in [2] stood at 68%. The metabolised at 3 h in series [3] was 47%. In addition, in [4], the metabolised at 2 h was determined as 43%. Also, the metabolised at 1 h in series [5] stood at 30%.

On to `Cc1cc(=O)oc2cc(NC(=O)[C@H](CCCCNC(=O)Cc3ccccc3)NC(=O)OCc3ccccc3)ccc12`, for which the metabolised at 24 h in series [1] came to 0%. The metabolised at 6 h in series [2] worked out at 0%. In addition, in [3], the metabolised at 3 h stood at 0%. In addition, in series [4], the metabolised at 2 h came out at 0%. In series [5], the metabolised at 1 h is 0%.

As to `CC(=O)NCCCC[C@H](NC(=O)OCc1ccccc1)C(=O)Nc1ccc2c(C)cc(=O)oc2c1`, the metabolised at 24 h in [1] worked out at 100%. Besides, the metabolised at 6 h in series [2] is 96%. In addition, the metabolised at 3 h in [3] turned out to be 93%. Further, the metabolised at 2 h in [4] was 87%. Also, the metabolised at 1 h in series [5] was determined as 67%.

As for `O=C(CCCCC[C@@H]1NC(=O)[C@H]2CCCN2C(=O)[C@H](Cc2ccccc2)NC(=O)[C@H](Cc2ccccc2)NC1=O)NO`, the IC50 at Histone deacetylase [7] turned out to be 411 nM; against Histone deacetylase [8], 65.6 nM; against Histone deacetylase [9], 349 nM.

As for `Cc1cc(=O)oc2cc(NC(=O)[C@H](CCCCNC(=O)C(F)(F)F)NC(=O)OCc3ccccc3)ccc12`, in series [1], the metabolised at 24 h worked out at 64%. In series [2], the metabolised at 6 h is 54%. For the same compound, the metabolised at 3 h in series [3] turned out to be 57%. Moreover, the metabolised at 2 h in [4] came to 41%. The metabolised at 1 h in [5] was determined as 16%.

For `CN(C)c1ccc(C(=O)NCCCCCCCC(=O)NO)cc1`, the values for the IC50 against Histone deacetylase [7], against Histone deacetylase [8] and against Histone deacetylase [9] were 488 nM, 241 nM and 256 nM, respectively.

Take `CC(=O)NCCCC[C@H](NC(=O)OC(C)(C)C)C(=O)Nc1ccc2c(C)cc(=O)oc2c1`: in [1], the metabolised at 24 h came out at 100%. Also, the metabolised at 6 h in series [2] came to 91%. In addition, in series [3], the metabolised at 3 h worked out at 70%. For the same compound, in series [4], the metabolised at 2 h was determined as 60%. Also, in [5], the metabolised at 1 h came out at 38%.

The values are drawn from ChEMBL document CHEMBL1138783, “Subtype selective substrates for histone deacetylases” (J Med Chem, 2004).
